Several values for one entry are separate records, joined by “and”; a condition that tells them apart may be missing. Equal values may be shown once.
Tested on: Fibroblast
Assay: Multiplex assay against human fibroblast
Assay type: toxicity, cell-based
Outline: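 Imaging took place on a CQ1 microscope at 37°C and 5% CO2 once compound had been added to live cells stained at seeding with Hoechst33342, BioTracker Green Microtubule Cytoskeleton Dye, MitoTracker Red and Annexin V Alexa Fluor 680. CellPathfinder machine-learning gating classed cells as Hoechst high-intensity objects or normal cells, classed normal cells as having healthy, pyknosed or fragmented nuclei, and classed pyknosed cells as mitotic or apoptotic. Tubulin, mitochondrial-mass and membrane-permeability phenotypes are per cents of the healthy-nucleus cells.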

[1] = 12 h, 1 µM, compound concentration 1 uM
[2] = 12 h, 10 µM, compound concentration 10 uM
[3] = 24 h, 1 µM, compound concentration 1 uM
[4] = 24 h, 10 µM, compound concentration 10 uM
[5] = 48 h, 1 µM, compound concentration 1 uM
[6] = 48 h, 10 µM, compound concentration 10 uM

## CN1CCN2c3ncccc3Cc3ccccc3C2C1 (stereo not drawn) [MIRTAZAPINE]
[1]
  Population Apoptotic (%): 44% and 33%
  Population Fragmented Nuclei (%): 10% and 24%
  Population Healthy Nuclei (%): 77% and 47%
  Population Hoechst High Intensity Objects (%): 3%
  Population Membrane Permeable-Phenotype (%): 0% and 4%
  Population Mitochondria Different-Phenotype (%): 6% and 5%
  Population Mitotic Cells (%): 56% and 66%
  Population Normal (%): 96%
  Population Pyknosed Nuclei (%): 12% and 27%
  Population Tubulin-Different-Phenotype (%): 24% and 45%
  Total Cell Count: 213 and 156
[2]
  Population Apoptotic (%): 44% and 28%
  Population Fragmented Nuclei (%): 19% and 27%
  Population Healthy Nuclei (%): 69% and 40%
  Population Hoechst High Intensity Objects (%): 1% and 6%
  Population Membrane Permeable-Phenotype (%): 0% and 16%
  Population Mitochondria Different-Phenotype (%): 8% and 7%
  Population Mitotic Cells (%): 55% and 71%
  Population Normal (%): 98% and 93%
  Population Tubulin-Different-Phenotype (%): 30% and 60%
  Total Cell Count: 168 and 140
[3]
  Population Apoptotic (%): 47% and 48%
  Population Healthy Nuclei (%): 82% and 50%
  Population Hoechst High Intensity Objects (%): 5% and 0%
  Population Membrane Permeable-Phenotype (%): 0% and 10%
  Population Mitochondria Different-Phenotype (%): 5% and 10%
  Population Mitotic Cells (%): 52% and 51%
  Population Normal (%): 94% and 99%
  Population Pyknosed Nuclei (%): 10% and 23%
  Population Tubulin-Different-Phenotype (%): 31% and 36%
  Total Cell Count: 201 and 153
[4]
  Population Apoptotic (%): 50% and 46%
  Population Fragmented Nuclei (%): 19% and 29%
  Population Healthy Nuclei (%): 72% and 46%
  Population Hoechst High Intensity Objects (%): 4% and 5%
  Population Membrane Permeable-Phenotype (%): 0% and 15%
  Population Mitochondria Different-Phenotype (%): 9% and 1%
  Population Mitotic Cells (%): 50% and 53%
  Population Normal (%): 95% and 94%
  Population Tubulin-Different-Phenotype (%): 30% and 68%
  Total Cell Count: 186 and 136
[5]
  Population Apoptotic (%): 60% and 50%
  Population Fragmented Nuclei (%): 15% and 36%
  Population Healthy Nuclei (%): 73% and 45%
  Population Hoechst High Intensity Objects (%): 7% and 2%
  Population Membrane Permeable-Phenotype (%): 0% and 11%
  Population Mitochondria Different-Phenotype (%): 4% and 12%
  Population Mitotic Cells (%): 39% and 50%
  Population Normal (%): 92% and 97%
  Population Pyknosed Nuclei (%): 11% and 17%
  Population Tubulin-Different-Phenotype (%): 31% and 56%
  Total Cell Count: 213 and 161
[6]
  Population Apoptotic (%): 66% and 33%
  Population Fragmented Nuclei (%): 17% and 46%
  Population Healthy Nuclei (%): 73% and 41%
  Population Hoechst High Intensity Objects (%): 5% and 2%
  Population Membrane Permeable-Phenotype (%): 0% and 8%
  Population Mitochondria Different-Phenotype (%): 9% and 2%
  Population Mitotic Cells (%): 33% and 66%
  Population Normal (%): 94% and 97%
  Population Pyknosed Nuclei (%): 9% and 12%
  Population Tubulin-Different-Phenotype (%): 36% and 60%
  Total Cell Count: 176 and 120

Reference: ChEMBL document CHEMBL5724801, “EUbOPEN Chemogenomics Library - Multiplex” (2024)
